Assay [1] concerns the target Neuronal acetylcholine receptor subunit alpha-7 (Rattus norvegicus) (UniProt Q05941). The assay is described as follows: Antagonist activity at rat alpha7 nAChR expressed in Xenopus laevis oocytes assessed as inhibition of acetylcholine-induced current at 100 uM by two-electrode voltage clamp electrophysiological analysis relative to acetylcholine. The assay is classed as cell-based.

Assay [2] concerns the target Neuronal acetylcholine receptor; alpha3/beta4 (Rattus norvegicus) (UniProt P04757+P12392). The assay is described as follows: Agonist activity at rat alpha3beta4 nAChR expressed in Xenopus laevis oocytes assessed as stimulation of acetylcholine-induced current at 100 uM by two-electrode voltage clamp electrophysiological analysis relative to acetylcholine. It counts as cell-based. The method, boiled down:
(§1)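 Rat receptors expressed in Xenopus oocytes, two-electrode voltage clamp. Current evoked by 100 µM test compound was compared with the mean of three preceding ACh applications. The response was expressed as a percentage of the maximal ACh response.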

The test system of assay [3] is Mus musculus. The assay is described as follows: Inhibition of nicotine-induced antinociception in mouse at 100 ug/kg, sc after 5 mins by tail flick test relative to control. The assay is classed as functional.
Assay [4] has as its system Mus musculus. The assay is described as follows: Inhibition of nicotine-induced antinociception in mouse at 100 ug/kg, sc after 5 mins by hot plate test relative to control. It counts as functional.
Assay [5] relates to Mus musculus. The assay is described as follows: Inhibition of nicotine-induced antinociception in mouse at 1000 ug/kg, sc after 5 mins by hot plate test relative to control. The assay is classed as functional.
In assay [6] the target is Neuronal acetylcholine receptor subunit alpha-7 (Rattus norvegicus) (UniProt Q05941). The assay is described as follows: Agonist activity at rat alpha7 nAChR expressed in Xenopus laevis oocytes assessed as stimulation of acetylcholine-induced current at 100 uM by two-electrode voltage clamp electrophysiological analysis relative to acetylcholine. It counts as cell-based. Put shortly:
as §1

For assay [7], the system named is Mus musculus. The assay is described as follows: Effect on spontaneous activity in sc dosed mouse after 5 mins. It counts as functional.
In assay [8] the test system is Mus musculus. The assay is described as follows: Antinociceptive activity in mouse at 10 mg/kg, sc by hot plate test relative to control. The assay is classed as functional. Particulars: route subcutaneous.
In assay [9] the test system is Mus musculus. The assay is described as follows: Antinociceptive activity in mouse at 10 mg/kg, sc after 5 mins by tail flick test relative to control. Particulars: route subcutaneous. The assay is classed as functional.
Assay [10] concerns Mus musculus. The assay is described as follows: Inhibition of nicotine-induced antinociception in mouse at 10000 ug/kg, sc after 5 mins by hot plate test relative to control. The assay is classed as functional.
Assay [11] relates to Mus musculus. The assay is described as follows: Effect on hypothermia in sc dosed mouse after 30 mins. The assay is classed as functional. Particulars: 0.5 h.
In assay [12] the target is T1, Neuronal acetylcholine receptor; alpha4/beta2 (Rattus norvegicus) (UniProt P09483+P12390). The assay is described as follows: Agonist activity at rat alpha4beta2 nAChR expressed in Xenopus laevis oocytes assessed as stimulation of acetylcholine-induced current at 100 uM by two-electrode voltage clamp electrophysiological analysis relative to acetylcholine. It counts as cell-based. The method, boiled down: as §1

Assay [13] has as its system Mus musculus. The assay is described as follows: Inhibition of nicotine-induced antinociception in sc dosed mouse after 5 mins by tail flick test. It counts as functional.
Assay [14] has as its system Mus musculus. The assay is described as follows: Inhibition of nicotine-induced antinociception in sc dosed mouse after 5 mins by hot plate test. The assay is classed as functional.
Assay [15] concerns the target Neuronal acetylcholine receptor; alpha4/beta2 (Rattus norvegicus, UniProt P09483+P12390). The assay is described as follows: Antagonist activity at rat alpha4beta2 nAChR expressed in Xenopus laevis oocytes assessed as inhibition of acetylcholine-induced current by two-electrode voltage clamp electrophysiological analysis. The assay is classed as cell-based. The method, boiled down: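 Two-electrode voltage clamp on rat α4β2, α3β4 or α7 nAChRs expressed in Xenopus oocytes. Compounds were tested across a concentration range to build concentration-inhibition curves. Data were fitted to I = Imax/[1+(IC50/X)^n] to derive IC50 and Hill coefficient.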

Assay [16] deals with T1, Neuronal acetylcholine receptor; alpha4/beta2 (Rattus norvegicus). The assay is described as follows: Antagonist activity at rat alpha4beta2 nAChR expressed in Xenopus laevis oocytes assessed as inhibition of acetylcholine-induced current at 100 uM by two-electrode voltage clamp electrophysiological analysis relative to acetylcholine. The assay is classed as cell-based.

Assay [17] concerns the target Neuronal acetylcholine receptor; alpha3/beta4 (Rattus norvegicus, UniProt P04757+P12392). The assay is described as follows: Agonist activity at rat alpha3beta4 nAChR expressed in Xenopus laevis oocytes assessed as stimulation of acetylcholine-induced current by two-electrode voltage clamp electrophysiological analysis. The assay is classed as cell-based.
For assay [18], the species on record is Rattus norvegicus. The assay is described as follows: Selectivity ratio of IC50 for rat alpha7 nAChR to IC50 for rat alpha4beta2 nAChR.
Assay [19] relates to Mus musculus. The assay is described as follows: Antinociceptive activity in sc dosed mouse after 5 mins by tail flick test. The assay is classed as functional.
Assay [20] deals with Mus musculus. The assay is described as follows: Antinociceptive activity in sc dosed mouse by hot plate test. The assay is classed as functional.

Sequence of Neuronal acetylcholine receptor subunit alpha-7 (Rattus norvegicus) (Q05941 whole entry): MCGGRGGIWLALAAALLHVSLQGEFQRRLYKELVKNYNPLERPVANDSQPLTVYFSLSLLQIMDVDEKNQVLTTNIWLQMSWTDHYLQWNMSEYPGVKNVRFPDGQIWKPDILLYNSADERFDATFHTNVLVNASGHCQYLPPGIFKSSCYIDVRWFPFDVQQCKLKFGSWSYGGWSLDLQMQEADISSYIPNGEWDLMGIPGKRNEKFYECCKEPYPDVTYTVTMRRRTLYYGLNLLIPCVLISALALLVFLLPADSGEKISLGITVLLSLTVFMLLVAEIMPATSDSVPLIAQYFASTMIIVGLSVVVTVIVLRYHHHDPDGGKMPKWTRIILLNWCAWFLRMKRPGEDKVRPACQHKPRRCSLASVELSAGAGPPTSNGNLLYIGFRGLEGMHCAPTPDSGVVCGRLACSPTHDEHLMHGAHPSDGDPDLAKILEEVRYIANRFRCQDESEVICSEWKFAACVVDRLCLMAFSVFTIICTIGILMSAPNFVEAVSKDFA
Sequence of Neuronal acetylcholine receptor; alpha4/beta2 (P09483 whole entry): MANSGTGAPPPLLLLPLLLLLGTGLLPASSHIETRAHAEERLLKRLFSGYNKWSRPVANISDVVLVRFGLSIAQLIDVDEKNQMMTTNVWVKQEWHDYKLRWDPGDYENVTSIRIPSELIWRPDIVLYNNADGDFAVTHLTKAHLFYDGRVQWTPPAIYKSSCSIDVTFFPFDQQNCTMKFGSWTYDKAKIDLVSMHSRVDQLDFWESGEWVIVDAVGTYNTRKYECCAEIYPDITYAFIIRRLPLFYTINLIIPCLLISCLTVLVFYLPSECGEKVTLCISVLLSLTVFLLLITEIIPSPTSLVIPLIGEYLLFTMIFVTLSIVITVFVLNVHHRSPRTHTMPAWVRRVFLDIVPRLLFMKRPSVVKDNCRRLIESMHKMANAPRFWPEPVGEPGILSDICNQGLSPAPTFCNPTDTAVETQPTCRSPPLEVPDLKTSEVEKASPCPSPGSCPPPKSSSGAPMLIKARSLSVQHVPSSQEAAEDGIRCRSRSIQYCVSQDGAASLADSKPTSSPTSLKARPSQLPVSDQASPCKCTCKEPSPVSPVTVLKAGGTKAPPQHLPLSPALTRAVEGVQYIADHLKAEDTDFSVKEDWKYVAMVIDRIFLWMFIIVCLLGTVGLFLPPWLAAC
Sequence of Neuronal acetylcholine receptor; alpha4/beta2 (P12390 whole entry): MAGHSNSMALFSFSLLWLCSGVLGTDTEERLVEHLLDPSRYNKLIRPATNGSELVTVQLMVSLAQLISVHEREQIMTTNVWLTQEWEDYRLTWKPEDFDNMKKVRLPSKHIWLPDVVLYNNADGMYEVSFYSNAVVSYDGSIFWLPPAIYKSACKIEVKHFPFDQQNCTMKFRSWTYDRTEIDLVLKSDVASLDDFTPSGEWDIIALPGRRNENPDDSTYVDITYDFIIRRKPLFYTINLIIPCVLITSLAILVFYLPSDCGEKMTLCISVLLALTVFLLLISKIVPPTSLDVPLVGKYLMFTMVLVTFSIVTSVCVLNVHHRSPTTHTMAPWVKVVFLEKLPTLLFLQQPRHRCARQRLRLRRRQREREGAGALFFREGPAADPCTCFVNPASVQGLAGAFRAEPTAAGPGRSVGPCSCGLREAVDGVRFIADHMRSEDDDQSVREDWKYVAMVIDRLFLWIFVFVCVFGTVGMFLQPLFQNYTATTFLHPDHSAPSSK
Sequence of Neuronal acetylcholine receptor; alpha3/beta4 (P04757 whole entry): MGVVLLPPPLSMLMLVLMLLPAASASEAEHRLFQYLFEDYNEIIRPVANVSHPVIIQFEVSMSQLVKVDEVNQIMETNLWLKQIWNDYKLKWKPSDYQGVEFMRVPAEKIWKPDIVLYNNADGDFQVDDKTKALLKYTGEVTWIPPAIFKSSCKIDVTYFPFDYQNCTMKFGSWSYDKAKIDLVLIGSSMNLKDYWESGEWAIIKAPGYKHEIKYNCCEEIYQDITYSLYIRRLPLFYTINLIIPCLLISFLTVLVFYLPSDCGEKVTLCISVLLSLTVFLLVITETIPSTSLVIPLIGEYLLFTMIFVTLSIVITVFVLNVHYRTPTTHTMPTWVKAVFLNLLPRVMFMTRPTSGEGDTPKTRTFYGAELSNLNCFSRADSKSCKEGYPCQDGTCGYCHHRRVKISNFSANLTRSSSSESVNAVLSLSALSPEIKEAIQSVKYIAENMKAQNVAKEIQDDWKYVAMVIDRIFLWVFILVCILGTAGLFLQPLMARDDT
Sequence of Neuronal acetylcholine receptor; alpha3/beta4 (P12392 whole entry): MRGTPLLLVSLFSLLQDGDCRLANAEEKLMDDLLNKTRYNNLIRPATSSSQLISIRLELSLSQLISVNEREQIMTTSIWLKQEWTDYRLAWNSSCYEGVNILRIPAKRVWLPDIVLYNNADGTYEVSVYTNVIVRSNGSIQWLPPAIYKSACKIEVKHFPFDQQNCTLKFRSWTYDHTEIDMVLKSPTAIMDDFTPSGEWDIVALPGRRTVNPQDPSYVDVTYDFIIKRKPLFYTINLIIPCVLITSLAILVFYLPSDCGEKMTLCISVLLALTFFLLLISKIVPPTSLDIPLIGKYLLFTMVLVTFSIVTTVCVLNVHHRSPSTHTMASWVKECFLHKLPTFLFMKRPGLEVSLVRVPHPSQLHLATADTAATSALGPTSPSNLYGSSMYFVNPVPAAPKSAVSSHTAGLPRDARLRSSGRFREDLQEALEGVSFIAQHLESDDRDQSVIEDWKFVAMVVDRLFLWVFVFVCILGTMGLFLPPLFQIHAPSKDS

Regarding `Nc1ccc(-c2cc([C@H]3C[C@H]4CC[C@H]3N4)cnc2F)cn1` (racemic), the Imax in assay [1] came to 50%.
Regarding `Fc1ccc(-c2cc([C@H]3C[C@H]4CC[C@H]3N4)cnc2F)cn1` (racemic), the Emax in assay [2] was 9%. Moreover, the inhibition in vivo at 0.1 mg/kg in assay [3] and in assay [4] was 1% throughout.
In assay [5], `Fc1ncc(C2CC3CCC2N3)cc1-c1cccnc1` (racemic) came in with an inhibition in vivo at 1 mg/kg of 10%. The Emax in assay [6] stood at 7%.
For `Nc1cc(-c2cc([C@H]3C[C@H]4CC[C@H]3N4)cnc2F)ccn1` (racemic), in assay [6], the Emax stood at 10%.
Compound `O=[N+]([O-])c1cccc(-c2cc(C3CC4CCC3N4)cnc2F)c1` (racemic) returned an ED50 in assay [7] of 6.5 mg/kg. Moreover, the Activity came out at 20% in assay [8] and 3% in assay [9].
The compound `COc1cc(-c2cc([C@H]3C[C@H]4CC[C@H]3N4)cnc2F)ccn1` (racemic) came in with an inhibition in vivo at 10 mg/kg in assay [10] of 40%.
For the compound `COc1ccc(-c2cc([C@H]3C[C@H]4CC[C@H]3N4)cnc2F)cn1` (racemic), the inhibition in vivo at 0.1 mg/kg in [4] came to 0%.
In the case of `CN1CCC[C@H]1c1cccnc1` [NICOTINE], the ED50 in assay [7] turned out to be 0.5 mg/kg; in assay [11] it was 1 mg/kg. The Emax in assay [2] came to 37%; in assay [6], 43%; in [12], 40%.
On to `c1cnc2cc3c(cc2n1)[C@@H]1CNC[C@H]3C1` [VARENICLINE], for which the ED50 in assay [7] is 2.1 mg/kg; in assay [11], 2.8 mg/kg. Also, the Activity in assay [8] turned out to be 10%; in assay [9], 11%. Also, the values for the AD50 in [13] and in assay [14] were 0.2 µg/kg and 470 µg/kg, respectively. In addition, the Emax in [2] amounted to 66%; in assay [6], 74%; in assay [12] it was 13%. Also, the IC50 in [15] is 200 nM. Also, the Imax in assay [16] turned out to be 38%. The EC50 in [17] worked out at 55 µM.
For `O=[N+]([O-])c1ccc(-c2cc([C@H]3C[C@H]4CC[C@H]3N4)cnc2F)cc1` (racemic), the ED50 was determined as 0.22 mg/kg in assay [7] and 0.21 mg/kg in assay [11]. The Ratio IC50 in [18] stood at 10. The Activity in assay [9] is on record as 5%.
On to `Clc1ccc(C2CC3CCC2N3)cn1` (centres undefined) [EPIBATIDINE], for which the ED50 worked out at 0.001 mg/kg in assay [7], 6 µg/kg in assay [19] and 4 µg/kg in assay [20]. Also, the Emax in [2] was determined as 97%; in assay [6] it was 150%; in assay [12], 131%.

(Values after ChEMBL document CHEMBL3124759, “Synthesis, nicotinic acetylcholine receptor binding, and antinociceptive properties of 2'-fluoro-3'-(substituted pyridinyl)-7-deschloroepibatidine analogues” (J Med Chem, 2014).)
